Measured values: article PMC8336959 (Science Advances, 2021)
Square brackets hold non-standard residues; d marks the D form. Ends that are not written are not given here. pY = N[C@@H](Cc1ccc(OP(=O)(O)O)cc1)C(=O)O

Columns and labels:
control (WT) HeLa cells = assay: Annexin V/PI staining assay, control cells; assay type: cell-based, human; conditions: FACS, 50 μM olaparib for 72 hours, triplicate
[1] = Sulforhodamine B assay of olaparib-induced cytotoxicity, GRB2-KO cells; assay type: cell-based, human; conditions: human, GRB2-KO HeLa cells
GRB2-KO HeLa cells [2] = assay: as above; assay type: cell-based, human; conditions: Sulforhodamine B assay, ratio of IC50 WT vs GRB2-KO
[3] = tested on: GRB2-KO HeLa cells reconstituted with ^K109RGRB2; assay: Annexin V/PI staining assay, KO + K109R cells; assay type: cell-based, human; conditions: FACS, 50 μM olaparib for 72 hours, compared with GRB2-KO
[4] = Sulforhodamine B assay of olaparib-induced cytotoxicity, KO + K109R cells; assay type: cell-based; conditions: human, GRB2-KO HeLa cells reconstituted with K109R mutant GRB2
In short: (§1)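 HeLa cells kept in RPMI 1640 with 10% FBS at 10% CO2. Knockout made by CRISPR-Cas9 gRNA delivered by lentivirus, with puromycin or blasticidin selection; clones checked by Western blot and pooled. Stable reconstitution with wild-type or K109R Strep-tagged GRB2. Cytotoxicity of PARP inhibitor read by sulforhodamine B staining. IC50 taken from the concentration–response data.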

GRB2-KO HeLa cells [5] = assay: Annexin V/PI staining assay, GRB2-KO cells; assay type: cell-based, human; conditions: FACS, 50 μM olaparib for 72 hours, triplicate
In short: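 HeLa cells (GRB2-knockout and comparison lines) grown in RPMI 1640 with 10% FBS at 10% CO2. Cells treated 72 h with DMSO or 50 μM PARP inhibitor, then trypsinized, washed and resuspended in annexin-binding buffer. Labelled with annexin V–Alexa Fluor 647 plus PI for 15 min at room temperature in the dark. Annexin V- and PI-positive fractions scored by flow cytometry against the DMSO control. Triplicate.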

[6] = Sulforhodamine B assay of olaparib-induced cytotoxicity, control cells; assay type: cell-based; conditions: human, control (WT) HeLa cells
In short: as §1

[7] = Sulforhodamine B assay of olaparib-induced cytotoxicity, KO + GRB2 cells; assay type: cell-based; conditions: human, GRB2-KO HeLa cells reconstituted with WT GRB2
In short: as §1

GRB2-SH2 domain = GRB2-SH2 domain (Homo sapiens, UniProt P62993); assay: MST binding of synthetic peptides to Atto488-labeled GRB2-SH2 domain; conditions: synthetic peptide
GRB2-SH2 domain, sequence (P62993 60-152 limits assumed): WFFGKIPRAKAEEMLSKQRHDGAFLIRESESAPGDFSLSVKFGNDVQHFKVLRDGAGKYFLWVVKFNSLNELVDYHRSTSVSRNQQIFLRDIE

[8] = tested on: human MRE11 (residues 1 to 411); assay: MST binding of Atto488-labeled GRB2; conditions: bacterially expressed purified proteins

O=C(c1cc(Cc2n[nH]c(=O)c3ccccc23)ccc1F)N1CCN(C(=O)C2CC2)CC1 [olaparib]
olaparib-induced apoptosis, share of cells (control (WT) HeLa cells): 20%
IC50 [1]: 18 ± 2.9 µM
sensitivity of GRB2-KO cells relative to WT control cells (GRB2-KO HeLa cells [2]): seven
olaparib-induced apoptosis, in words [3]: failed to rescue the phenotype
IC50 [4]: 20 ± 3 µM
olaparib-induced apoptosis, share of cells (GRB2-KO HeLa cells [5]): 60%
IC50 [6]: 124 ± 41 µM
IC50 [7]: 164 ± 47 µM

PSGGKKATQA(pS)QEY [pS139 H2AX]
binding to GRB2-SH2 domain in words (GRB2-SH2 domain): failed to produce a binding isotherm

PSGGKKATQASQE(pY) [pY142 H2AX]
binding to GRB2-SH2 domain in words (GRB2-SH2 domain): failed to produce a binding isotherm

PWVN[pY]QDGNLN [WVNpYQDGNLN]
binding to GRB2-SH2 domain in words (GRB2-SH2 domain): limited impact

^K109RGRB2: GRB2 lysine-109-to-arginine mutant, MRE11 nonbinding, generated by site-directed mutagenesis
MRE11 binding in words [8]: no binding
